From the EternaBench riboswitch data

Tested on: MS2 coat protein
Experiment: apparent Kd, MS2 coat protein; higher = weaker binding; RNA-MaP array; FMN 200 µM where present
How it was run: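 On Illumina sequencing-chip clusters, designs were transcribed by stalled E. coli RNA polymerase and titrated with SNAP-549-labelled MS2 coat protein (0.7 or 1.5 nM, doubling to 3 µM), without and then with constant ligand, in 100 mM Tris-HCl pH 7.5, 80 mM KCl, 4 mM MgCl2, BSA, DTT, yeast tRNA and Tween-20. Apparent Kd is the median of filtered per-cluster curve fits to green signal normalised to red-channel RNA signal and control-cluster median Fmax.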

[1] = designed as: ON switch for flavin mononucleotide, no ligand
[2] = ligand present: flavin mononucleotide, designed as: ON switch for flavin mononucleotide
[3] = designed as: OFF switch for flavin mononucleotide, no ligand
[4] = ligand present: flavin mononucleotide, designed as: OFF switch for flavin mononucleotide

GCCAUCAUAUGAGGAUAUGACACCGAAACGGUGUCAGAAGGCAUGUCGAUAGACAUGAGGAUCACCCAUGUAUAGAUGAUGGCA
apparent Kd [1]: 0.963 µM | apparent Kd [2]: 0.0678 µM

UUCAAGUCAGGAUAUCCAUAUUUCUGAUAUAACGGUACUUUGGAGAAGGGACAUGAGGAUCACCCAUGUAAUCU
apparent Kd [3]: 0.0245 µM | apparent Kd [4]: 0.0283 µM

AAAUAAAGCAGUGUGGUAAGAUCACAUGAGGAUCACCCAUGUAAGGAUAUGACGAGCAAAGCUCGUCAGAAGGUACGUCACUGC
apparent Kd [3]: 0.034 µM | apparent Kd [4]: 0.133 µM

AUCCCGAUAGUAGGAUAUUUCUGCAGUUGUGGUUAGGUCGCCCUACAUGAGGAUCACCCAUGUAGAGAGAAGGACUGUGGUUAA
apparent Kd [3]: 0.00552 µM | apparent Kd [4]: 0.0067 µM

CGCGAAAACAUAGGAUAUUGUUACAUGAGGAUCACCCAUGUCAACCAUUUAUCUCAAAUUGUUGACAAGAAGGAUGAGGUCGCG
apparent Kd [1]: 0.113 µM | apparent Kd [2]: 0.0284 µM

AAACACGGAGGAUAUACAGGUUCGGGAAACCGAACCGGCUGACAUGAGGAUCACCCAUGUAGAAGGCCGAAAUA
apparent Kd [3]: 0.0193 µM | apparent Kd [4]: 0.0458 µM

UAAACACCCUCAUGUACCUGAGGACAUGAGGAUCACCCAUGUAAGGAUAUAGCCAUUAAAUCUAACUAGAAGGUAUAGGAAAUC
apparent Kd [3]: 0.865 µM | apparent Kd [4]: 0.529 µM

UAGUAUAAGGGCAUUAAACAUGAGGAUCACCCAUGUACGAUAGAGGAUAUGCAUUUCAGUUUAGAGUAGAAGGUUAGAGAAUUG
apparent Kd [3]: 0.0395 µM | apparent Kd [4]: 0.0416 µM

GGUUGGCGAGGAUAUACAUGAGGAUCACCCAUGUGGUCCUGUGGCUGGUCUUACCUUUGUAGAAGGCGCGGGUC
apparent Kd [3]: 0.0884 µM | apparent Kd [4]: 0.0932 µM

AAAUGAUAGUCAGGAUAUAAGUUGGAGCCUCGGUCGCACAUGAGGAUCACCCAUGUGUCUUGGAUUUAGAAGGGACAGAUGGGC
apparent Kd [1]: 0.682 µM | apparent Kd [2]: 0.648 µM

UUAAUGUGAGGAUAUCAGGUGUGCUAGCGUACUGGUACAUCUGAGAAGGCACAUGAGGAUCACCCAUGUUUCUU
apparent Kd [3]: 0.0327 µM | apparent Kd [4]: 0.11 µM

UAAAUUAACAAGAAGGCUAACAUGAGGAUCACCCAUGUUGUACAUGGAUAUAGAGGAUAUUGAUAAUAAUUUUUUAUCAUAAUU
apparent Kd [3]: 0.0176 µM | apparent Kd [4]: 0.0165 µM

AAAAUCUAUUGAGGAUAUUCAUACACUGCAUACGGAGAAGGCAAACAAUCAUGAGGACAUGAGGAUCACCCAUGUUGUGACCAU
apparent Kd [1]: 0.0175 µM | apparent Kd [2]: 0.0153 µM

ACAUGAGGAUCACCCAUGUAUUACAUGGUUAAGUUUAUUAACAGAAGGCGAAAUUACCACUUUUUCGAGGAUAUGUAUUCUAUA
apparent Kd [3]: 0.0382 µM | apparent Kd [4]: 0.0527 µM

UAUAUGUCAGGAUAUCGAUUGGAAUGGAAUUCAGUUCUGGUUGAGAAGGGACAUGAGGAUCACCCAUGUUUUUC
apparent Kd [3]: 0.0373 µM | apparent Kd [4]: 0.171 µM

AGAAACUACGAGAAGGACAUGUGAACCUUCAAUUACAUGAGGAUCACCCAUGUAGGAUAUCGUAGUUUCAGGAUCGUGAGAUCA
apparent Kd [3]: 0.0167 µM | apparent Kd [4]: 0.115 µM

AAAUCGGUAGGAUAUACGAUUUGGUACUAGACCGAGGAACCACAUGAGGAUCACCCAUGUAGAAGGACCAGAUA
apparent Kd [3]: 0.0207 µM | apparent Kd [4]: 0.0139 µM

UAGGACUACGUAGGAUAUGUAGUAUAUUACUACAUGAGGAUCACCCAUGUAAGCAUGUUAUUAGGACAGAAGGACGUGGUAAAU
apparent Kd [1]: 0.0436 µM | apparent Kd [2]: 0.0137 µM

CUCGUGUGAGGAUAUCUAUUCCACGGACGGGAGUCUUGAUGAGAGAAGGCACAUGAGGAUCACCCAUGUAAUAA
apparent Kd [3]: 0.14 µM | apparent Kd [4]: 0.0867 µM

CCGCGCGCGCGAGGAUAUCUAUAUCCAACAUGAGGAUCACCCAUGUUGAGGAUCACCCAUGUAAAGGAGAAGGCGCGCGCGCGG
apparent Kd [1]: 0.0448 µM | apparent Kd [2]: 0.0158 µM

GGGUACAUCGGAGGAUAUCAUGUGUAAACAUGAGGAUCACCCAUGUCGUACGAGAGUACGGAGAUUGAGAAGGCCGAUGUACCG
apparent Kd [1]: 0.0867 µM | apparent Kd [2]: 0.0166 µM

ACUAGAUGAGGAUAUGCACAUUUUAGUGUUCCUCUAGAUUAACAUGAGGAUCACCCAUGUAGAAGGCGUCAUUA
apparent Kd [3]: 0.068 µM | apparent Kd [4]: 0.0766 µM

CACAAGAAAGUCGAAGGUUGAAGUAGAAGGACAAUAACAUGACAUGAGGAUCACCCAUGUGCCAUGUAGGAUAUGCUUUAAUCG
apparent Kd [3]: 0.00854 µM | apparent Kd [4]: 0.00834 µM

AGCUGGUGACAGCAUCCAUCCUGACAUGAGGAUCACCCAUGUAGAAGGCUGUACGGUUACCGUACAGAGGAUAUACAAUGAUGG
apparent Kd [3]: 0.0101 µM | apparent Kd [4]: 0.0223 µM

AUCAGCUCGUCAGGAUAUACGUCACUGCGUCAGCAGUGUGGUAAGAUGACAUGAGGAUCACCCAUGUAGAAGGGACGAGCUGAU
apparent Kd [3]: 0.00682 µM | apparent Kd [4]: 0.0158 µM

UUAUUUUUACAGAAGGUUUAAUAAUAUGUAUGAGAAGGAUAUGUAACAUGAGGAUCACCCAUGUUUUAUUUAUAUGAGGUUCAU
apparent Kd [3]: 0.0108 µM | apparent Kd [4]: 0.00927 µM

UUGGAAGUCGUAGGAUAUGUAGGAUAUUCCUACAUGAGGAUCACCCAUGUUGACAUGGAAGAAGGACAGAAGGACGAUGUCCAU
apparent Kd [1]: 0.642 µM | apparent Kd [2]: 0.00699 µM

GGAAAACAUGAGGAUCACCCAUGUGAGGAUAUCGAUGUCCAAAAACAAGUGCGGGACUCGAGAAGGCACUUGGA
apparent Kd [3]: 0.035 µM | apparent Kd [4]: 0.0232 µM

AAACAUGUCCGAGGAUAUCUGAGAUCACUUUCAAGAGAAGGCGGACAUGAGGAUCACCCAUGUCUCUCCUCAUCAACUCCAAAU
apparent Kd [3]: 0.00801 µM | apparent Kd [4]: 0.0419 µM

CAAGCCAUUCGCAACUGCCGGCCGCAGGAUAUGGGUCGUUUAUACAUGAGGAUCACCCAUGUCGCCUAGAAGGGCGGCUGGGUC
apparent Kd [1]: 0.26 µM | apparent Kd [2]: 0.0389 µM

ACAGAGCCUGACAUGAGGAUCACCCAUGUUAGAUUGUUAUGUCAGGAUAUUGUCUAGCAACUAGACAAGAAGGGAUGCUCUGUG
apparent Kd [1]: 0.392 µM | apparent Kd [2]: 0.0298 µM

AACUAGCUAGGAUAUACAUGAGGAUCACCCAUGUAAAAAAAAAAAAAAAGAUCAAAAUGUAGAAGGAGCUAGUA
apparent Kd [3]: 0.106 µM | apparent Kd [4]: 0.132 µM

UCCGCUCGAGGAUAUACAUGAGGAUCACCCAUGUUUCCCUGUUGUUUGGCCUCAGGAUGUAGAAGGCGACGCUA
apparent Kd [3]: 0.0183 µM | apparent Kd [4]: 0.0236 µM

AUGACAGGCAGAGCGCAACGGCGUACAUGAGGAUCACCCAUGUAGGAUAUGCUACACAAAGUGUAGCAGAAGGACAUGCGACGC
apparent Kd [3]: 0.0234 µM | apparent Kd [4]: 0.0422 µM

ACUUGUAAGCAGAAGGCAGUCAUUGUAUUCGUCAUGUAGACAUGAGGAUCACCCAUGUAUAGUACUGAGGAUAUGCAUCGAUAG
apparent Kd [3]: 0.00788 µM | apparent Kd [4]: 0.0172 µM

AUGCUUCACACAGGAUAUACAUGAGGAUCACCCAUGUGUCCUCCGUAGCUGACACCAGCUACGCUGUAGAAGGGUGUGAAGCAU
apparent Kd [3]: 0.261 µM | apparent Kd [4]: 0.201 µM

CCAACGUACAAUUUAGAUCUACAUGAGGAUCACCCAUGUACGGAGGAUAUCAGCUCGAAUAGAGCUGAGAAGGCCGAAUUAAUU
apparent Kd [1]: 0.371 µM | apparent Kd [2]: 0.0894 µM

ACCUUACAUGAGGAUCACCCAUGUUAGGAUAUCUCGCUUUCGCUGUCACAGCGCAAGCAGAGAAGGGACACGGG
apparent Kd [3]: 0.0339 µM | apparent Kd [4]: 0.0645 µM

GGAUCAUAUGUCAGGAUAUGCAGGUCCUUGGAUCUGCAGAAGGGACAUGAGGAUCACCCAUGUCAUGAAGAUCC
apparent Kd [3]: 0.0356 µM | apparent Kd [4]: 0.202 µM

GAGUGACAUGAGGAUCACCCAUGUGAGGAUAUCGGACGGACCAAAUUAACAACAACCGCGAGAAGGCACAUCGG
apparent Kd [3]: 0.146 µM | apparent Kd [4]: 0.135 µM

CGUUUUAAACAAGGAUAUCAUUUGUGUACAAGUUUUACAUGAGGAUCACCCAUGUUAAAUGGUUUUGAGAAGGUGUUUAGAACG
apparent Kd [1]: 0.0311 µM | apparent Kd [2]: 0.025 µM

AUCAUGCUCAAGAAGGACAUGAGGAUCACCCAUGUAGGAUAUUGGGCGGUCACCUCUAGCUUGUGUGUAUCUGAAUACUCCAGG
apparent Kd [1]: 0.0211 µM | apparent Kd [2]: 0.00717 µM

CCGUUUUGAGGAUAUCCACCCUCAUACAUGAGGAUCACCCAUGUUCACCCUUGGGUUCCCGGAGAAGGCAGUUUUC
apparent Kd [3]: 1.12 µM | apparent Kd [4]: 0.828 µM

AUUUAAUUUAGCGAGAUCACAUGAGGAUCACCCAUGUAUAUAUAGGAUAUCAGCUCGUUUAGAGCUGAGAAGGAUAUAUACCGC
apparent Kd [3]: 0.0898 µM | apparent Kd [4]: 0.147 µM

CAGCGCUGUCGAGAGGAUAUGCAGUGAUGGACAUGAGGAUCACCCAUGUUAGCGAUAGCAUUACGGUAGAAGGCUCUACAGCUGC
apparent Kd [1]: 0.018 µM | apparent Kd [2]: 0.0151 µM

CUGGUGUGAGGAUAUCAGGACACGUAAGCGGGCGUGUCAAAUGAGAAGGCACAUGAGGAUCACCCAUGUGGGAC
apparent Kd [3]: 0.034 µM | apparent Kd [4]: 0.214 µM

GUGGACGUCGUAGGAUAUGUAGGAUAUUCCUACAUGAGGAUCACCCAUGUUUACAUGGAAGAAGGACAGAAGGACGAUGUCCAG
apparent Kd [1]: 0.992 µM | apparent Kd [2]: 0.0162 µM

AUACUCAUGUAAGGAUAUGCAGCCGUUUCGGCUGCAGAAGGUACUAUAAUACAUGAGGAUCACCCAUGUCUCUCGCAUUGCGGG
apparent Kd [1]: 0.4 µM | apparent Kd [2]: 0.101 µM

AGUACGUCAGGAUAUCUGAUGUCUAACUUCGGUUAGACAUCAGAGAAGGGACAUGAGGAUCACCCAUGUACAAA
apparent Kd [3]: 0.0418 µM | apparent Kd [4]: 0.0369 µM

CUCGUGUAAGGAUAUGCGAGCCGCGGAAAUACACCGCGGAGGUAGAAGGUACAUGAGGAUCACCCAUGUAAAAC
apparent Kd [3]: 0.0255 µM | apparent Kd [4]: 0.103 µM

AGGUCAACCACAGGAUAUGGCUAGCAUAGCUAGCCAGAAGGGUGGUCGUUGCCAUGUAAAUACAUGAGGAUCACCCAUGUAUCC
apparent Kd [1]: 0.19 µM | apparent Kd [2]: 0.0495 µM

CCUUAAAUUGUAAGGAUAUUAAAGCUGCUGAGUUAUAAGAAGGUACAUGAGGAUCACCCAUGUUCGGCAGGGUC
apparent Kd [3]: 0.0178 µM | apparent Kd [4]: 0.0184 µM

UAGCUCUCGGCAGGAUAUCCUGCAUAAUGUCGAGUCCGCGCCCGGACAUGAGGAUCACCCAUGUAGGAGAAGGGCCCACGGGCU
apparent Kd [3]: 0.0242 µM | apparent Kd [4]: 0.0455 µM

AGGUAAACCACAGGAUAUGGCUAGUAUAACUAGCCAGAAGGGUGGUCGAAACCAUGUAAAUACAUGAGGAUCACCCAUGUGUCC
apparent Kd [1]: 0.4 µM | apparent Kd [2]: 0.131 µM

GGAGCAACAUGAGGAUCACCCAUGUAGGAUAUCGCUAUUGUAAUCAUGAAACAUGAUUACAAUAGCGAGAAGGACAUAUGCUUU
apparent Kd [3]: 0.00932 µM | apparent Kd [4]: 0.0119 µM
